Test results reported in ChEMBL document CHEMBL3351368, “Biphenyl-4-carboxylic acid [2-(1H-indol-3-yl)-ethyl]-methylamide (CA224), a nonplanar analogue of fascaplysin, inhibits Cdk4 and tubulin polymerization: evaluation of in vitro and in vivo anticancer activity” (J Med Chem, 2014).
The source made the active and inactive calls.

How the values were obtained:
Homo sapiens = organism: Homo sapiens; test: Inhibition of human PKA assessed as enzyme activity at 10 uM
MiaPaCa = test: Effect on p53 level in p53His273 mutant, pRb+ human MiaPaCa cells at IC50 concentration after 48 hrs by Western blot analysis; format: functional
[1] = target: CDK6/cyclin D1 (Homo sapiens) (UniProt P24385+Q00534); test: Inhibition of human CDK6/cyclinD1 assessed as enzyme activity at 10 uM; format: protein-complex assay
[2] = Terminal half life in BALB/c mouse at 1 mg/kg, iv; format: ADME, organism-based; design: dose 1 mg/kg, route intravenous; settings: in vivo, read-out: beta t1/2 (converted)
Summary of the method: (§1)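 BALB/c mice given a single dose of 1.0 mg/kg IV or 10 mg/kg orally; plasma concentration followed over time and pharmacokinetic parameters derived from the time-concentration profile.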

[3] = AUC (0 to t) in BALB/c mouse at 1 mg/kg, iv; format: ADME, organism-based; design: dose 1 mg/kg, route intravenous; settings: plasma; summary of the method: as §1
[4] = Volume of distribution at steady state in BALB/c mouse at 1 mg/kg, iv; format: ADME, organism-based; design: dose 1 mg/kg, route intravenous; settings: in vivo, read-out: Vdss; summary of the method: as §1
[5] = Cell cycle arrest in mouse BNL-SVA.8 cells assessed as accumulation of cells at G0/G1 phase at IC50 concentration after 48 hrs by flow cytometry (reference value: 64%); format: functional
Summary of the method: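 Normal (BNL CL2) and SV40 large T-antigen transformed (BNL SV A.8) mouse embryonic hepatic cells were treated at IC50 or IC70 concentration for 48 h. Analysis was by FACS, with apoptosis taken as % cells in the sub-G1 peak. Untreated cells served as control.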

[6] = Efflux ratio of permeability across basolateral to apical side over apical to basolateral side in human Caco2 cells; format: ADME, cell-based; settings: Caco-2
LS174T = test: Induction of p21 level in p53+, pRb+ human LS 174T cells at IC50 concentration after 24 hrs by Western blot analysis
[7] = Cell cycle arrest in SV-40 large T-antigen transformed human WI38 cells assessed as accumulation of cells at subG1 phase by flow cytometry; format: functional, cell-based; settings: WI-38
[8] = Growth inhibition of mouse BNL-SVA.8 cells after 48 hrs by MTT assay; format: functional
Summary of the method: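 MTT cell proliferation assay. IC50 (µM) was defined as the concentration giving 50% inhibition of cell growth.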

For `CN(CCc1c[nH]c2ccccc12)C(=O)c1ccc(-c2ccccc2)cc1`, the inhibition (Homo sapiens) was “inactive”, the Activity (MiaPaCa) was “inactive” and the inhibition [1] was “inactive”. For the same molecule, the half-life [2] was 19.8 min, the AUC(0-t) [3] was 187 ng·h/mL and the Vd [4] was 1.76 L/kg. The Activity [5] was 31%, the efflux ratio [6] was 1.1 and the Activity (LS174T) was “Active”. The Activity [7] was “Active” and the IC50 [8] was 3.8 µM.
